A selection: hits, their analogues and other compounds. The true share with any hit is near 2.3%.
Mcl1 Bid PPI – Mcl-1/Bid binding inhibitors, primary screen, biochemical, TR-FRET, 1536-well. inhibition, % at 21.7 µM. TR-FRET Mcl-1/Bid-Dy647 peptide binding. actives 0.97% (n = 220,000);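 active = compounds that cut the binding signal by more than half at the single screening dose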;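 also: His-tagged Mcl-1 with europium anti-His antibody binding Bid BH3 peptide; 0% = Mcl-1 plus peptide wells and 100% = peptide-only wells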
Mcl1 Noxa PPI – Mcl-1/Noxa binding inhibitors, primary screen, biochemical, TR-FRET, 1536-well; actives 1.5% (n = 220,000); TR-FRET Mcl-1/Noxa peptide binding, 2 h; inhibition, % at 21.7 µM; Induced myeloid leukemia cell differentiation protein Mcl-1 (Homo sapiens), Q07820;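 active = compounds that cut the protein-peptide binding signal by more than 50% relative to plate controls in a single-dose test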;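 also: His-tagged Mcl-1 with rhodamine Noxa BH3 peptide and terbium anti-His antibody; 0% = Mcl-1 plus Noxa peptide wells and 100% = peptide-only wells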
T cell HTS – modulators of CD8 T cell-vesicle binding, primary screen, mouse 2C CD8+ T cells, flow cytometry; actives 0.068% (n = 330,000); 2C CD8+ T cell-vesicle binding; hits give low values; response (vesicle binding), % at 7 µM; AID 2052, 2009;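 active = response, share of CD8 T cells binding vesicles, and their 90th percentile fluorescence all below set limits, cut at about 80% in these data, passing the limit was not always enough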;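 also: values below 100% mean blocked vesicle binding to the CD8+ T cells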
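incubation = binding step 1.5 h, 37 °C, antibody labelling 20 min, ice | test system = 2C mouse CD8+ T cells | read-out basis = percent CD8+ FL2 mean versus row control | controls = Peptide-free naked vesicles (low) and QL9 vesicles with 0.7% DMSO vehicle (high) | detection = flow cytometry of vesicle-bound cells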
Pemphigus Ab inh – inhibitors of pemphigus antibody binding to DSG3, primary screen, biochemical, bead-based, flow cytometry, scFv-GFP. Desmoglein-3 (Homo sapiens), P32926. DSG3-coupled beads, scFv-anti-DSG3-GFP binding; hits give low values. binding (percent of control), % at 10 µM. actives 0.48% (n = 310,000);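 active = binding more than 3 SD below its plate's average and above zero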;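 also: hits lower antibody fragment binding to DSG3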
Target sequence (P32926 whole entry, looked up, the tested form may be a part): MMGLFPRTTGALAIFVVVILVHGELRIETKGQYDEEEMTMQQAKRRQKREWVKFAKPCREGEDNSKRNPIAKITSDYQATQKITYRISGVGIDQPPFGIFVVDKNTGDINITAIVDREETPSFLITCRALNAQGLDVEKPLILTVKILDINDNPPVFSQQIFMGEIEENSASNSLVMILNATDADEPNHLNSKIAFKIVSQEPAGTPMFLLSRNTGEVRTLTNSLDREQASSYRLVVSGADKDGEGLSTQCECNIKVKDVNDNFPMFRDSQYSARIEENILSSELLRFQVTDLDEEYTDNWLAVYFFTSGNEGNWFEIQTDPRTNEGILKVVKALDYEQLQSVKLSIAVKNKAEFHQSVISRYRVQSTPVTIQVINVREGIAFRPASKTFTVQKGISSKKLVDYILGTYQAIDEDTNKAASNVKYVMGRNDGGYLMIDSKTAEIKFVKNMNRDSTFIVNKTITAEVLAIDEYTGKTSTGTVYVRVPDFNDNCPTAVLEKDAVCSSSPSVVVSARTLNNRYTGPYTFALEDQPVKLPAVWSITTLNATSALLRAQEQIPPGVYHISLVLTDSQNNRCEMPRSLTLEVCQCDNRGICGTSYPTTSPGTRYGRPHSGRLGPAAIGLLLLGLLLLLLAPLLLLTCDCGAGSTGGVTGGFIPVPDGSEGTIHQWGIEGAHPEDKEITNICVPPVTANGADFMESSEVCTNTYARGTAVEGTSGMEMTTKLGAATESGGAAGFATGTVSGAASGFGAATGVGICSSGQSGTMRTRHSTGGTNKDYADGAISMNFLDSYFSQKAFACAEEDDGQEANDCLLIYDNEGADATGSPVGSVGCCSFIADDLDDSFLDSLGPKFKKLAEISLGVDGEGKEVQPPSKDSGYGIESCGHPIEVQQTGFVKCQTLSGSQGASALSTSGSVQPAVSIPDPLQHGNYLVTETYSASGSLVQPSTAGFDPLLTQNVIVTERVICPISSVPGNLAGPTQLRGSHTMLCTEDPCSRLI
Bim-Mcl-1 – inhibitors of Bim peptide binding to Mcl-1, primary screen, biochemical, bead-based flow cytometry, multiplex. Induced myeloid leukemia cell differentiation protein Mcl-1 (Homo sapiens), Q07820. Bim peptide-Mcl-1 binding. inhibition, % at 10 µM. actives 0.1% (n = 190,000). AID 1009, 2008; in the data active = inhibition above about 40%;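 also: 0% = no compound tracer wells and 100% = peptide blocker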
MCL1-BIM inh – inhibitors of MCL1 binding to BIM-BH3, primary screen, biochemical, fluorescence polarization | Induced myeloid leukemia cell differentiation protein Mcl-1 (Homo sapiens), Q07820 | GST-MCL1 / FITC-Bim-BH3 fluorescence polarization | inhibition, % at 10.9 µM | actives 0.68% (n = 320,000);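 active = inhibition above the mean inhibition of all tested compounds plus 3 SD, set per campaign, cut at about 40% in these data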;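 also: 0% = DMSO wells and 100% = unlabeled Bim-BH3 peptide control; higher means more loss of mP so more displacement of Bim peptide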
Numbers without * were called inactive.

How did O=S1(=O)c2ccccc2N=NN1Cc1ccc(Cl)cc1 do in these assays?
Mcl1 Bid PPI: 40.1; Mcl1 Noxa PPI: 53.2*; T cell HTS: 180.5; Bim-Mcl-1: 0.0; MCL1-BIM inh: 9.5

How did CC(C)CN(CCNC(=O)CN1C(=O)COc2ccc(S(=O)(=O)N3CCC(C)CC3)cc21)CC(C)C do in these assays?
T cell HTS: 769.8; MCL1-BIM inh: 6.2

How did CCCCCCOC(=O)CC1CC(C(C)=O)C1(C)C (centres undefined) do in these assays?
Pemphigus Ab inh: 94.0

What do the screens show for `C[C@H]1CN([C@@H](C)CO)C(=O)c2cccc(NS(=O)(=O)c3ccc(Cl)cc3)c2O[C@@H]1CN(C)CC1CCCCC1`?
T cell HTS: 270.8; Pemphigus Ab inh: 102.9

Results for COC(=O)Cn1cc(/C=N/NC(=O)COc2cccc3cccnc23)c2ccccc21 ?
Mcl1 Bid PPI: 65.2*; Mcl1 Noxa PPI: 28.5; T cell HTS: 325.6; Pemphigus Ab inh: 105.8; Bim-Mcl-1: 0.0; MCL1-BIM inh: 8.2

How did CN1CCN(S(=O)(=O)c2ccc(F)cc2)CC1 do in these assays?
Pemphigus Ab inh: 95.5

Results for CN(C)c1ccc(S(=O)(=O)c2ccc(Cl)cc2)cc1 ?
Mcl1 Bid PPI: -21.1; Mcl1 Noxa PPI: 3.9; T cell HTS: 723.0; Pemphigus Ab inh: 104.0; Bim-Mcl-1: 0.0; MCL1-BIM inh: 11.8

What do the screens show for `O=C1Nc2ccccc2/C1=N\N=C\c1ccc(O)c(O)c1`?
Mcl1 Bid PPI: -40.1; Mcl1 Noxa PPI: 65.4*; T cell HTS: 191.1; Pemphigus Ab inh: 92.2; MCL1-BIM inh: 25.1

How did COc1ccc(/C=C/C(=O)OCC(=O)N2c3ccccc3CC2C)c(OC)c1 (centres undefined) do in these assays?
Pemphigus Ab inh: 92.6

How did CN(C(=O)c1cccc(NC(=O)Cc2ccc(NC(=O)C3CCCN(C(=O)C4CC4)C3)cc2)c1)C1CCC1 (centres undefined) do in these assays?
Pemphigus Ab inh: 92.9

How did CCn1c(C)nnc1SCC(=O)Nc1ccc(OC)cc1 do in these assays?
Pemphigus Ab inh: 96.7

What do the screens show for `COc1ccc(/C=N/c2c(-c3ccco3)nc3ccccn23)cc1OC`?
Mcl1 Bid PPI: -3.1; Mcl1 Noxa PPI: 35.3; T cell HTS: 895.3; Bim-Mcl-1: 0.0; MCL1-BIM inh: 47.0*

Results for NC(=O)C1(Nc2ccc(-c3ccc(Cl)cc3)cc2)CCCC1 ?
Pemphigus Ab inh: 54.2*

What do the screens show for `CN(C)S(=O)(=O)c1cc(S(=O)(=O)N(C)C)c(Cl)cc1N`?
Mcl1 Bid PPI: 70.4*; Mcl1 Noxa PPI: 28.2; T cell HTS: 250.9; Pemphigus Ab inh: 101.2; Bim-Mcl-1: 2.0; MCL1-BIM inh: 2.8

What do the screens show for `Cc1ccc(C)n1-c1cc([N+](=O)[O-])ccc1-n1ccnc1`?
Mcl1 Bid PPI: -9.7; Mcl1 Noxa PPI: 18.2; T cell HTS: 244.2; Pemphigus Ab inh: 99.8; MCL1-BIM inh: -1.1

What do the screens show for `CCOC(=O)N1CCN(c2cc(NCCC(=O)O)c3c4c(onc24)-c2ccccc2C3=O)CC1`?
Mcl1 Bid PPI: -25.8; Mcl1 Noxa PPI: 73.3*; T cell HTS: 490.1; Pemphigus Ab inh: 91.9; Bim-Mcl-1: 27.0; MCL1-BIM inh: 33.1

How did Cc1ccc(NC(=O)C(=O)NCc2ccc(/C=C(/C#N)C(=O)NCc3cccnc3)o2)cc1C do in these assays?
Mcl1 Bid PPI: 95.2*; Mcl1 Noxa PPI: 17.5; T cell HTS: 224.3; Pemphigus Ab inh: 100.2; Bim-Mcl-1: -1.0; MCL1-BIM inh: 8.5
